Assay results as given in PubChem BioAssay AID602302 (The Scripps Research Institute Molecular Screening Center, 2012).
Activity calls are given as the source filed them.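 The calls were made as follows: active = inhibition of diacylglycerol lipase beta of at least 50% in a gel probe-labeling test; inactive = inhibition under 50%.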

molecular target: Diacylglycerol lipase-beta (Mus musculus) (UniProt Q91WC9); assay: DAGLb inhibitors by competitive gel ABPP, late-stage follow-up, biochemical, in-gel fluorescence, HEK293T membranes, overexpressed mouse DAGLb, set 1 (AID 602302); settings: HEK293T membrane overexpressing mouse DAGLb, at 0.1 µM, stronger effect = higher value
In short: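 Buffer or medium – Dulbecco's PBS (DPBS) · Test system – membrane proteome of transiently transfected HEK293T cells, overexpressed mouse DAGLb · Quantity – membrane protein at 0.3 mg/mL · Doses – single compound dose of 100 nM (0.1 µM) final · Timing – 30 min compound plus 30 min probe, 37 °C · Reagent – fluorescent probe HT-01 at 1 µM final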

Diacylglycerol lipase-beta (Mus musculus), sequence (Q91WC9 whole entry, looked up): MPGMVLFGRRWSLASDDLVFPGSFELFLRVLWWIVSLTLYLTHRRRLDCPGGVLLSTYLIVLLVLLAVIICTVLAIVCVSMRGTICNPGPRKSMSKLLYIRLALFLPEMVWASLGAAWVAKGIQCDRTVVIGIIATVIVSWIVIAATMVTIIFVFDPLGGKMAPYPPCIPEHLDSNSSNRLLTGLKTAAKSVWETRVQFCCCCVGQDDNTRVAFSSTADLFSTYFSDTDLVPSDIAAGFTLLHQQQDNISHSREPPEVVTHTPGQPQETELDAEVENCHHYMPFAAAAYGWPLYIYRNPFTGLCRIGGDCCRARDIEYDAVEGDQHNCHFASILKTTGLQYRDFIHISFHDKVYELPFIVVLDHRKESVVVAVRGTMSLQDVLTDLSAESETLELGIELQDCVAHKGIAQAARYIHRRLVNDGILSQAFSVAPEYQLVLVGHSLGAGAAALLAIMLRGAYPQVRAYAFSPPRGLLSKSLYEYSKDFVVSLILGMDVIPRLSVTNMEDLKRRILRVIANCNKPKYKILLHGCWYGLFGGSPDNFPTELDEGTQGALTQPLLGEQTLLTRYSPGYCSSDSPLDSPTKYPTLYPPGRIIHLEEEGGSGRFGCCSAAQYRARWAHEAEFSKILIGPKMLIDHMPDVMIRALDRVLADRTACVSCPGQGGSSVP

Row | inhibition | Structure (SMILES)
1 | 59% | O=C(N1CCCCC1Cc1ccccc1)n1cc(-c2ccc(-c3ccccc3C(F)(F)F)cc2)nn1 (stereo not given)
2 | 38% (inactive) | O=C(N1CCCCC1Cc1ccccc1)n1cc(-c2ccc(-c3ccc(OC(F)(F)F)cc3)cc2)nn1 (stereo not given)
3 | 52% | O=C(N1CCCCC1Cc1ccccc1)n1cc(-c2ccc(-c3ccoc3)cc2)nn1 (stereo not given)
4 | 68% | O=C(N1CCCCC1Cc1ccccc1)n1cc(-c2ccc(Br)cc2)nn1 (stereo not given)
5 | 10% (inactive) | O=C(c1ccc(-c2ccc(-c3cn(C(=O)N4CCCCC4Cc4ccccc4)nn3)cc2)cc1)N1CCCCC1 (stereo not given)
6 | 73% | CC(C)(C)OC(=O)NCCCCCN(CCc1ccccc1)C(=O)n1cc(-c2ccc(OC(F)(F)F)cc2)nn1
7 | 70% | CC(C)CN(CCc1ccccc1)C(=O)n1cc(-c2ccc(OC(F)(F)F)cc2)nn1
8 | 52% | O=C(N1CCCCC1Cc1ccccc1)n1cc(-c2ccc(OC(F)(F)F)cc2)nn1 (stereo not given)
9 | 67% | O=C(N1CCCCC1Cc1ccccc1)n1cc(-c2ccc(-c3ccccc3CO)cc2)nn1 (stereo not given)
10 | 0% (inactive) | O=C(N1CCCCC1Cc1ccccc1)n1ncc(-c2ccc(OC(F)(F)F)cc2)n1 (stereo not given)
11 | 18% (inactive) | O=C(N1CCCCC1Cc1ccccc1)n1cc(-c2ccc(-c3ccc4c(c3)OCO4)cc2)nn1 (stereo not given)
12 | 9% (inactive) | O=C(N1CCCCC1Cc1ccccc1)n1ncc(C(O)(c2ccccc2)c2ccccc2)n1 (stereo not given)
13 | 11% (inactive) | O=C(N1CCCCC1Cc1ccccc1)n1cc(-c2ccc(-c3cccc(CO)c3)cc2)nn1 (stereo not given)
14 | 18% (inactive) | O=C(N1CCCCC1Cc1ccccc1)n1cc(-c2ccccc2-c2ccccc2)nn1 (stereo not given)
15 | 41% (inactive) | O=C(c1ccc(-c2cn(C(=O)N3CCCCC3Cc3ccccc3)nn2)cc1)N1CCCCC1 (stereo not given)
16 | 44% (inactive) | O=C(N1CCCCC1Cc1ccccc1)n1cc(-c2ccc(-c3cccc(C(F)(F)F)c3)cc2)nn1 (stereo not given)
17 | 55% | COc1ccccc1-c1ccc(-c2cn(C(=O)N3CCCCC3Cc3ccccc3)nn2)cc1 (stereo not given)
18 | 55% | O=C(N1CCCCC1Cc1ccccc1)n1cc(-c2cc(F)cc(F)c2)nn1 (stereo not given)
19 | 63% | Cc1ccccc1-c1ccc(-c2cn(C(=O)N3CCCCC3Cc3ccccc3)nn2)cc1 (stereo not given)
20 | 59% | O=C(N1CCCCC1Cc1ccccc1)n1cc(-c2ccc(-c3ccccc3OC(F)(F)F)cc2)nn1 (stereo not given)
21 | 71% | O=C(N(CCc1ccccc1)Cc1ccco1)n1cc(-c2ccc(OC(F)(F)F)cc2)nn1
22 | 27% (inactive) | O=C(N1CCCCC1Cc1ccccc1)n1cc(-c2cccc(-c3ccccc3)c2)nn1 (stereo not given)
23 | 66% | O=C(N1CCCCC1Cc1ccccc1)n1cc(-c2ccc(-c3ccccc3Cl)cc2)nn1 (stereo not given)
24 | 31% (inactive) | O=C(N1CCCCC1Cc1ccccc1)n1cc(-c2ccc(-c3ccc(C(F)(F)F)cc3)cc2)nn1 (stereo not given)

Row | Structure (SMILES) | inhibition
25 | O=C(N1CCCCC1Cc1ccccc1)n1cc(-c2ccc(-c3ccccc3)cc2)nn1 (stereo not given) | 61%
